Usually inhibition stands for the percentage by which the read-out fell short of the control. Read a high inhibition as a strong effect.

The species named for assay [1] is Rattus norvegicus. The assay is described as follows: Antisecretory activity in rat pylorus ligation-induced ulcer model determined by ratio of total acidity inhibition in drug treated to untreated control. Format: functional. The method in brief:
(§1)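 Sprague Dawley rats (130-150 g) fasted 24 h with water ad libitum; pylorus ligated through a midline incision under ether anesthesia. Dosing oral, 1 h before ligation. Gastric juice free and total acidity titrated against 0.01 N NaOH, with Topfer's reagent and phenolphthalein as indicators. Values expressed as ratio of percent inhibition, treated vs control group.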

The species named for assay [2] is Rattus norvegicus. Nature of the assay: Antisecretory activity in rat pylorus ligation-induced ulcer model determined by ratio of free acidity inhibition in drug treated to untreated control. Format: functional. The method in brief: as §1
The species named for assay [3] is Rattus norvegicus. Nature of the assay: Inhibition of gastric H+/K(+)-ATPase activity in Sprague-Dawley rat microsomal vesicles at 10 umol. The note with it: Stomach, Microsome. Format: microsomes. The method in brief: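 Rat gastric microsomes were prepared by density gradient and differential centrifugation. The medium held 40 mM Tris-HCl pH 7.4, 2 mM MgCl2, 10 mM KCl (water for blank) and […] vesicular protein. Compound was preincubated 30 min at 37 °C. Tris-ATP at 0.3, 1.0 or 3 mM was then added for 20 min and stopped with chilled 10% TCA. Released Pi was read at 530 nm; % inhibition vs control.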

In the case of `CC(C)(C)[C@H]1OC(=O)[C@@]2(C3(O)CCCCC3)CCC(=O)N12`, the Activity in the assay listed under Rattus norvegicus [1] was 0.22; in the assay filed under Rattus norvegicus [2], 0.2. In addition, the inhibition in the assay listed under Rattus norvegicus [3] was 55%.

Consider `O=C(O)[C@@H]1CCCN1C(=O)/C=C/c1ccccc1`, for which the Activity in the assay listed under Rattus norvegicus [1] is 0.76; in the assay filed under Rattus norvegicus [2] it was 0.65. The inhibition in the assay listed under Rattus norvegicus [3] turned out to be 58%.

For `O=C1CC[C@@H](C(=O)O)N1` [PIDOLIC ACID], the Activity in the assay listed under Rattus norvegicus [1] stood at 0.75; in the assay listed under Rattus norvegicus [2], 0.69. This molecule also returned an inhibition in the assay filed under Rattus norvegicus [3] of 67%.

`COC(=O)[C@@H]1CCCN1C(=O)/C=C/c1ccccc1`: the Activity amounted to 0.59 in the assay listed under Rattus norvegicus [1] and 0.47 in the assay listed under Rattus norvegicus [2]. The same molecule had an inhibition in the assay listed under Rattus norvegicus [3] of 62%.

In the case of `CC(C)(C)OC(=O)[C@@H]1CCC(=O)N1Cc1ccccc1`, the Activity is given as 0.52 in the assay listed under Rattus norvegicus [1] and 0.34 in the assay listed under Rattus norvegicus [2]. This molecule came in with an inhibition in the assay filed under Rattus norvegicus [3] of 92%.

For `COC(=O)[C@@H]1CCC(=O)N1Cc1ccc(Cl)cc1`, the results for the Activity in the assay filed under Rattus norvegicus [1] and in the assay listed under Rattus norvegicus [2] were 1.01 and 0.67, respectively. The same molecule gave an inhibition in the assay listed under Rattus norvegicus [3] of 46%.

As to `O=C(N[C@H](CO)C(=O)O)OCc1ccccc1`, the results for the Activity in the assay listed under Rattus norvegicus [1] and in the assay listed under Rattus norvegicus [2] were 0.49 and 0.36, respectively. The inhibition in the assay filed under Rattus norvegicus [3] came out at 46%.

Consider `COc1ccccc1CN1C(=O)CC[C@H]1C(=O)O`, for which the Activity is listed as 0.64 in the assay filed under Rattus norvegicus [1] and 0.61 in the assay filed under Rattus norvegicus [2]. In the assay listed under Rattus norvegicus [3], this molecule displayed an inhibition of 49%.

As for `O=C(O)[C@@H]1CCC(=O)N1Cc1ccccc1Cl`, the Activity came out at 0.51 in the assay listed under Rattus norvegicus [1] and 0.66 in the assay listed under Rattus norvegicus [2]. In the assay filed under Rattus norvegicus [3], this molecule showed an inhibition of 32%.

For the molecule `O=C(O)[C@@H]1CCC(=O)N1Cc1ccccc1Cc1ccccc1`, the Activity amounted to 0.33 in the assay listed under Rattus norvegicus [1] and 0.48 in the assay listed under Rattus norvegicus [2]. Besides, the inhibition in the assay filed under Rattus norvegicus [3] was 71%.

With `O=C(N[C@@H](COCc1ccccc1)C(=O)O)OCc1ccccc1`, the Activity in the assay listed under Rattus norvegicus [1] was found to be 0.5; in the assay listed under Rattus norvegicus [2], 0.48. Also, in the assay listed under Rattus norvegicus [3], the inhibition was 59%.

Consider `Cc1ccccc1CN1C(=O)CC[C@H]1C(=O)O`, for which the Activity in the assay listed under Rattus norvegicus [1] was found to be 0.89; in the assay filed under Rattus norvegicus [2], 0.92. Also, the inhibition in the assay listed under Rattus norvegicus [3] is 46%.

With `O=C(O)[C@@H]1CCCN1C(=O)Cc1ccccc1`, the results for the Activity in the assay listed under Rattus norvegicus [1] and in the assay filed under Rattus norvegicus [2] were 0.38 and 0.41, respectively. The molecule further gave an inhibition in the assay listed under Rattus norvegicus [3] of 92%.

Take `CC(C)(C)OC(=O)N[C@@H](CO)C(=O)O`: the Activity in the assay filed under Rattus norvegicus [1] was found to be 0.72; in the assay filed under Rattus norvegicus [2], 0.71. The molecule also registered an inhibition in the assay listed under Rattus norvegicus [3] of 34%.

As to `CC(C)(C)[C@H]1OC(=O)[C@@H]2CCC(=O)N21`, the Activity was found to be 0.49 in the assay filed under Rattus norvegicus [1] and 0.61 in the assay listed under Rattus norvegicus [2]. The inhibition in the assay filed under Rattus norvegicus [3] was determined as 92%.

For `CC(C)N1C(=O)CC[C@H]1C(=O)OC(C)(C)C`, the Activity in the assay listed under Rattus norvegicus [1] was determined as 0.69; in the assay listed under Rattus norvegicus [2], 0.72. In the assay listed under Rattus norvegicus [3], this molecule gave an inhibition of 52%.

Regarding `O=C(O)[C@@H]1CCC(=O)N1Cc1cccc2ccccc12`, the Activity in the assay listed under Rattus norvegicus [1] is given as 0.91; in the assay listed under Rattus norvegicus [2], 0.35. This molecule showed an inhibition in the assay listed under Rattus norvegicus [3] of 53%.

In the case of `O=C(O)[C@H]1CCC(=O)N1Cc1ccccc1`, the values for the Activity in the assay listed under Rattus norvegicus [1] and in the assay filed under Rattus norvegicus [2] were 0.51 and 0.46, respectively. The inhibition in the assay filed under Rattus norvegicus [3] was determined as 55%.

Consider `CCOC(=O)[C@@H](NC(=O)OCc1ccccc1)C(O)/C=C/c1ccccc1` (some centres undefined), for which the Activity is 0.98 in the assay listed under Rattus norvegicus [1] and 0.93 in the assay filed under Rattus norvegicus [2]. Further, the inhibition in the assay filed under Rattus norvegicus [3] amounted to 65%.

In the case of `CC(C)(C)[C@H]1OC(=O)[C@@]2([C@@H](O)c3ccccc3)CCC(=O)N12`, the figures for the Activity in the assay listed under Rattus norvegicus [1] and in the assay filed under Rattus norvegicus [2] were 0.27 and 0.17, respectively. The inhibition in the assay listed under Rattus norvegicus [3] was found to be 44%.

For `COC(=O)[C@@H]1CCCN1C(=O)c1ccccc1`, the Activity turned out to be 1.14 in the assay listed under Rattus norvegicus [1] and 0.9 in the assay filed under Rattus norvegicus [2]. This molecule came in with an inhibition in the assay listed under Rattus norvegicus [3] of 91%.

Regarding `CCOC(=O)N1CCC[C@H]1C(=O)OC`, the values for the Activity in the assay listed under Rattus norvegicus [1] and in the assay listed under Rattus norvegicus [2] were 0.64 and 0.59, respectively. Besides, the inhibition in the assay filed under Rattus norvegicus [3] amounted to 68%.

Consider `CCOC(=O)[C@@H](NC(=O)OCc1ccccc1)C(O)C#C[Si](C)(C)C` (some centres undefined), for which the Activity in the assay filed under Rattus norvegicus [1] is 1; in the assay filed under Rattus norvegicus [2], 1.01. In the assay filed under Rattus norvegicus [3], this molecule yielded an inhibition of 10%.

`CC(C)(C)OC(=O)[C@@H]1CCC(=O)N1Cc1ccccc1Cl`: the Activity in the assay filed under Rattus norvegicus [1] is 0.27; in the assay filed under Rattus norvegicus [2] it was 0.17. Further, the inhibition in the assay filed under Rattus norvegicus [3] turned out to be 88%.

Take `Cc1ccccc1CN1C(=O)CC[C@H]1C(=O)OC(C)(C)C`: the Activity in the assay listed under Rattus norvegicus [1] amounted to 0.62; in the assay filed under Rattus norvegicus [2], 0.63. In the assay listed under Rattus norvegicus [3], the inhibition was 68%.

As for `COC(=O)[C@@H]1CCCN1C(=O)Cc1ccc(OC)cc1`, the Activity in the assay filed under Rattus norvegicus [1] is 0.86; in the assay listed under Rattus norvegicus [2], 0.81. The same molecule yielded an inhibition in the assay listed under Rattus norvegicus [3] of 52%.

Take `Cc1ccc(CN2C(=O)CC[C@H]2C(=O)OC(C)(C)C)cc1`: the results for the Activity in the assay filed under Rattus norvegicus [1] and in the assay listed under Rattus norvegicus [2] were 0.52 and 0.48, respectively. The same molecule displayed an inhibition in the assay listed under Rattus norvegicus [3] of 79%.

For `O=C(O)[C@@H]1CCC(=O)N1Cc1ccccc1`, the values for the Activity in the assay listed under Rattus norvegicus [1] and in the assay filed under Rattus norvegicus [2] were 0.93 and 0.86, respectively. In the assay filed under Rattus norvegicus [3], the inhibition was determined as 44%.

Values taken from ChEMBL document CHEMBL1144581, “alpha-Amino acid derivatives as proton pump inhibitors and potent anti-ulcer agents” (2007).
